Experimental data published in ChEMBL document CHEMBL4145657 (J Med Chem, 2018).
The source made the active and inactive calls. The rule behind the calls is not given here.

How the values were obtained:
[1] = target: Delta-type opioid receptor (Homo sapiens) (UniProt P41143); assay: Agonist activity at human delta opioid receptor expressed in CHO cell membranes at 10 uM incubated for 60 mins by [35S]GTPgammaS binding assay; type: functional
Outline: (§1)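 CHO cell membranes expressing human κ (20 µg), µ (10 µg) or δ (7 µg) opioid receptor. Test compound at 10 µM final, with 10 µM GDP and 0.1 nM [35S]GTPγS in HEPES pH 7.4 buffer containing NaCl, MgCl2, EDTA, DTT and BSA. Incubated 60 min at 22 °C with shaking, then filtered and counted. Nonspecific binding defined with 10 µM unlabeled GTPγS.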

[2] = target: Kappa-type opioid receptor (Homo sapiens) (UniProt P41145); assay: Agonist activity at human kappa opioid receptor expressed in CHO cell membranes at 10 uM incubated for 60 mins by [35S]GTPgammaS binding assay; type: functional; outline: as §1
[3] = target: Mu-type opioid receptor (Homo sapiens) (UniProt P35372); assay: Agonist activity at human mu opioid receptor expressed in CHO cell membranes at 10 uM incubated for 60 mins by [35S]GTPgammaS binding assay; type: functional; outline: as §1
[4] = target: Delta-type opioid receptor (Homo sapiens) (UniProt P41143); conditions: CHO
[5] = Clearance in Sprague-Dawley rat plasma at 5 mg/kg, sc measured after 1 to 168 hrs post dose by LC/MS-MS method; type: ADME, organism-based
Outline: (§2)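 Male Sprague Dawley rats, 10 weeks old, single subcutaneous 5 mg/kg dose at 1 mL/kg. Three rats per timepoint were killed by CO2 at 1, 4, 24, 72 and 168 h. Cardiac blood went into K3EDTA and was spun to plasma. Brains were homogenized 1:5 in 50:50 ethanol:water. Methanol precipitation used buspirone as internal standard. Analysis was by LC/MS-MS on C8 reverse phase. Parameters were taken from the apparent terminal elimination phase.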

[6] = Half life in Sprague-Dawley rat plasma at 5 mg/kg, sc measured after 1 to 168 hrs post dose by LC/MS-MS method; type: ADME, organism-based; conditions: in vivo
Outline: as §2, with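 “mL/kg.” for “mL/kg. Three rats per timepoint were killed by CO2 at 1, 4, 24, 72 and 168 h.”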

[7] = target: Mu-type opioid receptor (Homo sapiens) (UniProt P35372); conditions: CHO
[8] = rat, in vivo, sc, 5 mg/kg

Sequence of Kappa-type opioid receptor (Homo sapiens) (P41145 whole entry): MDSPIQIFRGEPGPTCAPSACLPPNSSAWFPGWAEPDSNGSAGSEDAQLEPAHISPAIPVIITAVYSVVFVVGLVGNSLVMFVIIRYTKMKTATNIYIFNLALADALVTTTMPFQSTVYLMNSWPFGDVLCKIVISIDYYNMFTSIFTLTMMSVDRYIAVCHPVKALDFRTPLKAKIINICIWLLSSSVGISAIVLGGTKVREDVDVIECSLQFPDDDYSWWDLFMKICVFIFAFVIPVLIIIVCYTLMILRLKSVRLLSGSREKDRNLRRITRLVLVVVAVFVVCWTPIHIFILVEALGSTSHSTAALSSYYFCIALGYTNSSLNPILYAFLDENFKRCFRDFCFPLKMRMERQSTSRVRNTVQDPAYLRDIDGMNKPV
Sequence of Mu-type opioid receptor (Homo sapiens) (P35372 whole entry): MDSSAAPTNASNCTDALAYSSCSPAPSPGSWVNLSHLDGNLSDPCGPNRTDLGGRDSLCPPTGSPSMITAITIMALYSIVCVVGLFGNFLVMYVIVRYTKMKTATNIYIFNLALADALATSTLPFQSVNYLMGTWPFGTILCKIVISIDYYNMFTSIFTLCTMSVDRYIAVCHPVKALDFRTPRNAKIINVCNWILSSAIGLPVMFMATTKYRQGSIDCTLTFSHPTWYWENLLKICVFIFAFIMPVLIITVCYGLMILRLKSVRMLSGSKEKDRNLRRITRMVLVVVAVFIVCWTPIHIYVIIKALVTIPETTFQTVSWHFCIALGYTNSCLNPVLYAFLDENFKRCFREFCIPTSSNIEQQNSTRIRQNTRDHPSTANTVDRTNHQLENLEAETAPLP
Sequence of Delta-type opioid receptor (Homo sapiens) (P41143 whole entry): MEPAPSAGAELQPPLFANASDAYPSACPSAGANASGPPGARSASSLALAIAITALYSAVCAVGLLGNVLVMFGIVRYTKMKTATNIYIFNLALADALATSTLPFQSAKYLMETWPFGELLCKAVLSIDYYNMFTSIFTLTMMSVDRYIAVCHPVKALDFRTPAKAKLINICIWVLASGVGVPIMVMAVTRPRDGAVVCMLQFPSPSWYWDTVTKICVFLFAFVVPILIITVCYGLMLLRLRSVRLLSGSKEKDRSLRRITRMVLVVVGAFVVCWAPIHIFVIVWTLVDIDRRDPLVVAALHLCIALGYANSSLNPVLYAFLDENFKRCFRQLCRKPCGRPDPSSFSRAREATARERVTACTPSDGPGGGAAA

Compound	Activity [1]	Activity [2]	Activity [3]	Ke [4] [nM]	CL/F [5] [mL/min/kg]	t1/2 [6] [h]	Ke [7] [nM]	Tmax [8] [h]
O=C(N[C@H](CC1CCCC1)C1CC1)[C@H]1Cc2ccc(O)cc2CN1	inactive	inactive	inactive	–	–	–	–	–
CC(C)[C@H](CC1CCCCC1)NC(=O)[C@H]1Cc2ccc(O)cc2CN1	inactive	inactive	inactive	> 3000	–	–	–	–
CC(C)[C@@H](CC1CCCCCC1)NC(=O)[C@H]1Cc2ccc(O)cc2CN1	inactive	inactive	inactive	–	–	–	–	–
CC(C)[C@@H](CC1CCCCC1)NC(=O)[C@H]1Cc2ccc(F)cc2CN1	inactive	inactive	inactive	–	–	–	–	–
O=C(NCCC1CCCCC1)[C@H]1Cc2ccc(O)cc2CN1	inactive	inactive	inactive	–	–	–	–	–
O=C(N[C@H](CC1CCCCC1)c1ccccc1)[C@H]1Cc2ccc(O)cc2CN1	inactive	inactive	inactive	–	–	–	–	–
CC(C)[C@@H](CC1CCCC1)NC(=O)[C@@]1(C)Cc2ccc(O)cc2CN1	inactive	inactive	inactive	–	–	–	–	–
CC(C)[C@@H](CC1CCCCC1)NC(=O)[C@H]1Cc2ccc(C(N)=O)cc2CN1	inactive	inactive	inactive	–	71.2	–	–	–
CC(C)[C@@H](CC1CCCCC1)NC(=O)[C@@H]1Cc2ccc(O)cc2CN1	inactive	inactive	inactive	> 3000	–	–	–	–
CC(C)[C@@H](CC1CCCC1)NC(=O)[C@H]1Cc2ccc(O)cc2CN1	inactive	inactive	inactive	1570	130	32.1	344	–
CC(C)[C@@H](CC1CCCC1)NC(=O)[C@H]1Cc2ccc(C(N)=O)cc2CN1	inactive	inactive	inactive	–	–	–	–	–
CC1CCC(C[C@@H](NC(=O)[C@H]2Cc3ccc(O)cc3CN2)C(C)C)CC1 (some centres undefined)	inactive	inactive	inactive	–	–	–	–	–
CC(C)[C@@H](CC1CCCCC1)NC(=O)[C@H]1Cc2ccccc2CN1	inactive	inactive	inactive	–	–	–	–	–
CC(C)[C@@H](CC1CCCCC1)NC(=O)[C@H]1Cc2ccc(O)cc2CN1C	inactive	inactive	inactive	–	–	–	–	–
CC(C)[C@@H](CN1CC[C@@](C)(c2cccc(O)c2)[C@@H](C)C1)NC(=O)[C@H]1Cc2ccc(O)cc2CN1 [JDTIC]	–	–	–	–	–	28.4	–	–
CC(C)[C@@H](CC1CCCCC1)NC(=O)[C@H]1Cc2ccc(O)cc2CN1	inactive	inactive	inactive	–	98.6	34.2	–	1
O=C(N[C@H](CC1CCCCC1)C1CC1)[C@H]1Cc2ccc(O)cc2CN1	inactive	inactive	inactive	–	–	–	–	–
CC(C)[C@@H](CC1CCC1)NC(=O)[C@H]1Cc2ccc(O)cc2CN1	inactive	inactive	inactive	–	–	–	–	–
COc1ccc2c(c1)CN[C@@H](C(=O)N[C@H](CC1CCCCC1)C(C)C)C2	inactive	inactive	inactive	–	–	–	–	–
CC(C)[C@H](CC1CCCCC1)NC(=O)[C@@H]1Cc2ccc(O)cc2CN1	inactive	inactive	inactive	> 3000	–	–	–	–
